Screens deposited in PubChem by several laboratories.
Compounds with a hit are over-represented: about 2.2% of the library has one in this group of screens.
C8 TRAIL sens = sensitizes caspase-8 expressing cells to TRAIL; inhibition (viability loss, TRAIL sensitization), % at 10 µM; NB7+C8 cells + TRAIL, ATPlite viability luminescence; actives 1% (n = 360,000);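 active means compounds causing at least 50% loss of cell viability in the single-dose screen, relative to plate controls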
FLuc inh counter = counter-screen for luciferase assay inhibitors: firefly luciferase inhibition; inhibition, % at 10 µM; actives 1.5% (n = 200,000); ATPLite firefly luciferase biochemical luminescence, 10 min; P08659; AID 1006;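 active means inhibition above about 50% when tested at 10 µM, limit read from the data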
Target sequence (P08659 whole entry, looked up): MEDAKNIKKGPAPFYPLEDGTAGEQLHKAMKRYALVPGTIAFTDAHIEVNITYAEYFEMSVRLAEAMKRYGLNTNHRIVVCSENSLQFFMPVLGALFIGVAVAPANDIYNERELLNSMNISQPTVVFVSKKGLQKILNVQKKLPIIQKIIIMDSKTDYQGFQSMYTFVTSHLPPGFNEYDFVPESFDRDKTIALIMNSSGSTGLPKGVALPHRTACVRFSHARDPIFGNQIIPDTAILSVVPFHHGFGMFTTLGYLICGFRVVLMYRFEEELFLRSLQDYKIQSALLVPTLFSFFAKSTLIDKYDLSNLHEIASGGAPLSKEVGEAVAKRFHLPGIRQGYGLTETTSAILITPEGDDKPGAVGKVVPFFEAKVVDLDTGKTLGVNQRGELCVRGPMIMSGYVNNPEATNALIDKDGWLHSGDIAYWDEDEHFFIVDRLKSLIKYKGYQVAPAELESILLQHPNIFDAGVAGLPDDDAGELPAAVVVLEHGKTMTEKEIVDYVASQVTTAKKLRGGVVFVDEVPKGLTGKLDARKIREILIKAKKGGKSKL
PPC-1+TRAIL kill = compounds killing PPC-1 cancer cells with TRAIL present (potentiator screen, no TRAIL-free arm); actives 0.41% (n = 220,000); PPC-1 cells + TRAIL, ATPLite viability luminescence; cell killing (% activity), % at 4 µM or 5 µM;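 active means cell killing above 50% in the first pass at 4 µM, then a duplicate retest at 5 µM averaging 50% or more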;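 further: plate controls were cells with TRAIL plus DMSO for no effect and medium-only wells lacking cells for full effect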
STAT3 inh = STAT3 signaling inhibition | inhibition, % at 5.5 µM | AID 862 | actives 0.89% (n = 190,000) | U3A cells, IL-6 STAT3-luciferase reporter, luminescence; host cell line lacks STAT1;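 active means inhibition above the mean inhibition across all screened compounds plus 3 SD, cut at about 44% in these data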;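 further: 0% = DMSO only wells and 100% = 100 µM nifuroxazide control wells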
HSP90 refold inh = inhibitors of HSP90 luciferase refolding in rabbit reticulocyte lysate; luciferase refolding luminescence, 3 h; inhibition, % at 5.6 µM; actives 0.91% (n = 290,000); AID 1789;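 active means inhibition above the screen-wide mean plus 3 SD, computed separately per campaign, cut at about 16% in these data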;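 further: 0% = DMSO wells and 100% = 60 µM geldanamycin wells; inhibitors lower the luminescence because luciferase stays unfolded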
FLuc stim CS = affects firefly luciferase, flagging false hits in luciferase stimulation screens | P08659 | ATPlite luciferase biochemical, luminescence, 10 min; 0 = ATP-free wells, 1 = DMSO control | activation factor at 10 µM | 200,000 tested, under 10 active | AID 1027;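 active means luciferase activation factor, scaled between plate controls, of at least 2 with compound at 10 µM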
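System: luciferase plus luciferin reagent, cell-free; medium: PBS as buffer for the ATP substrate; dosing: test compounds dosed from 2 mM stocks in 100% DMSO; timing: 10 min post-reagent at room temperature; measured by: luminescence measurement of luciferase light output; evaluation: luciferase activation, seen as luminescence increase over controls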
* = called active by the depositor; x = no result shown.

SMILES	C8 TRAIL sens	FLuc inh counter	PPC-1+TRAIL kill	STAT3 inh	HSP90 refold inh	FLuc stim CS
O=C(Nc1nc2ccc(F)cc2s1)C1=COCCO1	40	x	x	x	x	x
C(=N\Nc1nccc(-c2cccnc2)n1)/c1ccccc1	28	x	13	x	2	x
CC(=O)c1cccc(NC(=O)c2cc(-c3cccs3)on2)c1	0	x	x	x	1	x
CNc1nc(-c2ccccc2)[n+](-c2ccc(C)cc2)s1	-7	89*	15	10	12	0.1
CCCCn1c(N)c(N(CCOC)C(=O)c2c(C)noc2C)c(=O)[nH]c1=O	-4	x	x	x	x	x
CC(C)N(Cc1ccccc1)C(=O)COC(=O)c1cnc(Cl)c(Cl)c1	75*	x	x	x	x	x
Cc1cc(NC(=O)c2ccccc2)sc1C	30	64*	28	17	10	0.4
O=C(COc1ccc(Cl)cc1Cl)Nc1ccccn1	94*	97*	23	111*	87*	0
CCCCCC(=O)Nc1nc(C)c(-c2csc(Nc3ccccc3OCC)n2)s1	8	-8	0	1	6	1.1
Cc1cccc(/C(N)=N/OC(=O)c2ccc(F)cc2)c1	8	97*	13	4	-4	0
O=C(Nc1ccon1)c1cc2c(s1)CCCCCC2	16	19	11	-8	3	0.8
O=C(CSc1nnc(-c2ccccc2)o1)N1CCCC1	-12	x	x	x	3	x
CN(CCO)c1cc(Sc2nc3ccccc3s2)c2nonc2c1[N+](=O)[O-]	60*	-4	9	-7	3	1
O=C(N/N=C/c1ccc([N+](=O)[O-])o1)c1cc(-c2cccc(Br)c2)nc2ccccc12	27	17	4	2	3	0.8
Nc1c2c(nc3sc4c(c13)CCCC4)-c1ccccc1CC2	66*	x	42	x	9	x
CCCCCCN1C=CC(=C/C=C(\C#N)C(=O)OCC)C=C1	-4	-7	2	3	0	1.1
Oc1ccc(/C=C/c2cc(O)cc(O)c2)cc1	39	80*	32	42	7	0.2
Cc1ccc2nc(-c3ccc(NC(=O)CN(c4ccccc4C)S(C)(=O)=O)cc3)sc2c1	43*	37	13	-7	-1	0.6
CC(=O)C1=C(c2ccccc2)NC(=O)NC1c1ccccc1 (configuration not stated)	2	x	x	x	1	x
Cc1cc(/C=N/NC(=O)c2ccccn2)c(C)n1-c1cccc([N+](=O)[O-])c1	-2	11	20	9	3	0.9
CC(=O)N(Cc1ccc(F)cc1)C1=C(NCc2ccccc2)C(=O)c2ccccc2C1=O	97*	0	46	2	11	1
CCOc1ccc(NC(=O)c2ccc(NC(=O)Cc3n[nH]c(=O)c4ccccc34)cc2)cc1	-2	x	16	x	0	x
CCN(CC)c1ccc(/C=C2/C(=O)c3ccc(C(=O)O)cc3C2=O)cc1	17	92*	8	-10	4	0.1
COc1ccccc1NC(=O)/C=C/c1ccc2c(c1)OCO2	20	61*	10	0	3	0.4
COc1cccc2sc(Nc3nnc(-c4cccs4)o3)nc12	32	56*	26	-80	4	0.4
SMILES	C8 TRAIL sens	FLuc inh counter	PPC-1+TRAIL kill	STAT3 inh	HSP90 refold inh	FLuc stim CS
O=C(Nc1nccs1)c1ccccn1	6	22	-10	20	3	0.8
N#CC1=C(N)OC2=C(C(=O)CC(c3ccccc3)C2)C1c1ccoc1 (configuration not stated)	2	-2	85*	10	-2	1
Cc1ccc(S(=O)(=O)c2c(N)n(CCCN(C)C)c3nc4ccccc4nc23)cc1	7	x	4	x	0	x
O=C(Nc1ccc2cn[nH]c2c1)c1c(Cl)cccc1Cl	13	-3	-5	20	4	1
CC(C(=O)Nc1ccc2c(c1)OCCO2)N(C)Cc1c(F)cccc1Cl (configuration not stated)	-1	-2	19	20	1	1
CCCCCCCN(C(=O)CCl)c1cccc(C)c1	95*	-5	16	15	5	1
Cc1ccc(NCC(=O)N/N=C/c2cccc(Oc3ccccc3)c2)cc1	28	-4	14	-2	0	1
COC(=O)CC1=NN(c2nc3ccccc3s2)C(=O)/C1=C/N(C)C	3	72*	18	4	7	0.3
CCOc1ccc2cc(C3CC(c4ccco4)=NN3S(C)(=O)=O)c(Cl)nc2c1 (configuration not stated)	-17	x	-4	x	-1	x
CCOC(=O)c1cc(C(=O)OCC)c2cccc(C)n2c1=O	-7	-9	10	12	4	1.1
O=C(COc1cc(F)ccc1[N+](=O)[O-])Nc1cc(S(=O)(=O)N2CCCC2)ccc1Cl	52*	x	x	x	x	x
c1cn2cc(-c3ccc4c(c3)OCO4)nc2s1	44	78*	46	24	7	0.2
N/C(=N\OC(=O)c1cccc(Br)c1)c1ccc(Br)cc1	59*	-1	1	-18	-2	1
Cc1nn(S(=O)(=O)c2ccc(Br)cc2)c(C)c1S(=O)(=O)N1CCOCC1	-19	x	x	x	-4	x
CCOC(=O)c1sc(NC(=O)Nc2cccc(Cl)c2)cc1C	55*	46	18	-7	4	0.5
O=S(=O)(Nc1cc(Sc2cccc3cccnc23)c(O)c2ccccc12)c1ccccc1	x	-6	70*	-96	-3	1.1
Nc1nc(=S)c2[nH]cnc2[nH]1	75*	x	x	x	x	x
Nc1nc(N)c2nc(-c3ccccc3)c(N)nc2n1	79*	-1	22	6	1	1
COc1cccc(C(O)c2nc(-c3cc(F)cc(F)c3)cs2)c1 (configuration not stated)	3	x	x	x	x	x
CCOc1ccc(C(=O)Nc2ccc3c(c2)OCCO3)cc1[N+](=O)[O-]	9	9	x	23	-2	0.9
COC(=O)c1ccc(OCC(O)CN(CC(C)C)CC(C)C)cc1 (configuration not stated)	1	-2	8	4	-2	1
Cc1c(N=Nc2c(-c3ccc([N+](=O)[O-])cc3)[nH]n(C(N)=S)c2=O)cccc1[N+](=O)[O-]	22	-5	16	77*	3	1
CN(Cc1ccccc1NCC(=O)Nc1ccccc1C#N)C1CCCCC1	4	2	15	-27	-1	1
Cc1ccc(O)c(CNc2cccc3cccnc23)c1	2	-6	14	-16	1	1.1
